The source made the active and inactive calls. The rule behind the calls is not given here.
Legend:
[1] = Binding affinity to poly(rA).(rU) RNA duplex (unknown origin) assessed as thermal stability by measuring change in melting temperature at 5 uM by UV-Vis spectrophotometry
In short: (§1)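 UV thermal denaturation of poly(rA)•(rU) duplex at 15 µM/bp, with and without ligand, in 10 mM sodium cacodylate, 0.5 mM EDTA, 100 mM NaCl, pH 7.0. ΔTm is the shift from the melting temperature of free RNA.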

[2] = Inhibition of ethidium bromide binding to r(CGCAAAUUUGCG)2 RNA (unknown origin) at 1:1 ratio of ligand:RNA measured after 5 mins by fluorescent intercalator displacement assay relative to control
In short: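 Buffer is 10 mM sodium cacodylate, 0.5 mM EDTA, 100 mM NaCl, pH 7.0, at 23 °C. Read-out is the percent change in fluorescence emission on ligand addition.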

[3] = Binding affinity to poly(rA).(rU) RNA duplex (unknown origin) assessed as appearance of negative induced LD signal at 348 nanometer at 100 uM after 5 mins by microvolume couette flow linear dichroism method
In short: (§2)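 Linear dichroism spectra of poly(rA)•(rU) (1 mM/bp) alone and mixed with ligand at rbd 10. Run in 10 mM sodium cacodylate, 0.5 mM EDTA, 100 mM NaCl, pH 7.0, at room temperature.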

[4] = Binding affinity to d(CGCAAATTTGCG)2 DNA (unknown origin) assessed as thermal stability by measuring change in melting temperature by UV-Vis spectrophotometry
[5] = Binding affinity to r(CGCAAAUUUGCG)2 RNA duplex (unknown origin) assessed as thermal stability by measuring change in melting temperature at 5 uM by UV-Vis spectrophotometry
[6] = Binding affinity to poly(rA).(rU) RNA duplex (unknown origin) assessed as change in LD signal at 260 nanometer at 100 uM after 5 mins by microvolume couette flow linear dichroism method; in short: as §2
[7] = Inhibition of ethidium bromide binding to r(CGCAAAUUUGCG)2 RNA (unknown origin) after 5 mins by fluorescent intercalator displacement assay
[8] = Binding affinity to poly(rA).(rU) RNA duplex (unknown origin) assessed as change in CD band intensity at 266 nanometer measured after 5 mins by circular dichroism titration method
In short: (§3)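 Circular dichroism titration of poly(rA)•(rU) at 40 µM/bp in 10 mM sodium cacodylate, 0.5 mM EDTA, 100 mM NaCl, pH 7.0, at 25 °C. Concentrated ligand is added serially, with five minutes of equilibration after each addition. Each spectrum is the average of two scans. Binding site size (rbd, RNA base pairs per drug) is taken from the change in nucleic acid CD intensity.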

[9] = Binding affinity to poly(rA).(rU) RNA duplex (unknown origin) assessed as appearance of unidirectional induced CD at 347 nanometer measured after 5 mins by circular dichroism titration method; in short: as §3
[10] = Binding affinity to poly(rA).(rU) RNA duplex (unknown origin) assessed as appearance of negative induced CD at 347 nanometer measured after 5 mins by circular dichroism titration method; in short: as §3
[11] = Binding affinity to poly(rA).(rU) RNA duplex (unknown origin) assessed as isosbestic point at 362 nanometer at 3 uM by UV-vis absorption method
[12] = Binding affinity to poly(rA).(rU) RNA duplex (unknown origin) assessed as hypochromicity at 3 uM by UV-vis absorption method
[13] = Binding affinity to poly(rA).(rU) RNA duplex (unknown origin) assessed as red shift at 3 uM by UV-vis absorption method
[14] = Binding affinity to poly(rA).(rU) RNA duplex (unknown origin) assessed as decrease in CD band intensity at 263 nanometer measured after 5 mins by circular dichroism titration method
In short: (§4)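 Poly(rA)•(rU) at 40 µM/bp in 10 mM sodium cacodylate, 0.5 mM EDTA, 100 mM NaCl, pH 7.0, 25 °C. Concentrated ligand added serially, with 5 min equilibration before each CD scan. Each measurement averages two scans. Changes in nucleic acid CD intensity are plotted against rbd (RNA base pairs per drug) to derive binding site size.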

[15] = Binding affinity to poly(rA).(rU) RNA duplex (unknown origin) assessed as appearance of induced CD band at 320 to 380 nanometer measured after 5 mins by circular dichroism titration method; in short: as §4
[16] = Binding affinity to poly(rA).(rU) RNA duplex (unknown origin) assessed as thermal stability by measuring change in melting temperature at 5 uM in presence of neomycin by UV-Vis spectrophotometry
[17] = Binding affinity to poly(rA).(rU) RNA duplex (unknown origin) measured after 5 mins by circular dichroism titration method; in short: as §3
[18] = Binding affinity to poly(rA).(rU) RNA duplex (unknown origin) assessed as thermal stability by measuring change in melting temperature at 5 uM in presence of Hoechst 33258 by UV-Vis spectrophotometry; in short: as §1

SMILES	ΔTm [1] [°C]	inhibition [2] [%]	Activity [3]	ΔTm [4] [°C]	also measured
CN1CCN(c2ccc3nc(-c4ccc5nc(-c6ccc(OCCOCCOCCOCCOCCOCCOCc7cn(C[C@H]8O[C@@H](O[C@@H]9[C@@H](O)[C@H](N)C[C@H](N)[C@H]9O[C@H]9O[C@H](CN)[C@@H](O)[C@H](O)[C@H]9N)[C@H](O)[C@@H]8O[C@H]8OC(CN)[C@@H](O)[C@H](O)[C@H]8N)nn7)cc6)[nH]c5c4)[nH]c3c2)CC1 (stereo not given in full)	–	20.7 to 36.2	Active	16.4	ΔTm [5]: 7.2 °C
CN1CCN(c2ccc3nc(-c4ccc5nc(-c6ccc(OCCCCc7cn(C[C@H]8O[C@@H](O[C@@H]9[C@@H](O)[C@H](N)C[C@H](N)[C@H]9O[C@H]9O[C@H](CN)[C@@H](O)[C@H](O)[C@H]9N)[C@H](O)[C@@H]8O[C@H]8OC(CN)[C@@H](O)[C@H](O)[C@H]8N)nn7)cc6)[nH]c5c4)[nH]c3c2)CC1 (stereo not given in full)	–	20.7 to 36.2	Active	22.8	Activity [6]: Active; Ka [7]: 8.8 ×10⁶ /M; ΔTm [5]: 15.1 °C
C#CCOCCOCCOCCOCCOCCOCCOc1ccc(-c2nc3ccc(-c4nc5ccc(N6CCN(C)CC6)cc5[nH]4)cc3[nH]2)cc1	0.2	–	–	–	–
CN1CCN(c2ccc3nc(-c4ccc5nc(-c6ccc(OCCCCCCOCc7cn(C[C@H]8O[C@@H](O[C@@H]9[C@@H](O)[C@H](N)C[C@H](N)[C@H]9O[C@H]9O[C@H](CN)[C@@H](O)[C@H](O)[C@H]9N)[C@H](O)[C@@H]8O[C@H]8OC(CN)[C@@H](O)[C@H](O)[C@H]8N)nn7)cc6)[nH]c5c4)[nH]c3c2)CC1 (stereo not given in full)	15.8 to 19	20.7 to 36.2	Active	22.2	Activity [8]: Active; Activity [9]: Active; Activity [10]: Active; Activity [11]: Active; Activity [12]: 34.1%; Activity [13]: 10 nm
C#CCOCCCCCCCCOc1ccc(-c2nc3ccc(-c4nc5ccc(N6CCN(C)CC6)cc5[nH]4)cc3[nH]2)cc1	0.7	–	–	–	–
CN1CCN(c2ccc3nc(-c4ccc5nc(-c6ccc(OCCCCCCCCc7cn(C[C@H]8O[C@@H](O[C@@H]9[C@@H](O)[C@H](N)C[C@H](N)[C@H]9O[C@H]9O[C@H](CN)[C@@H](O)[C@H](O)[C@H]9N)[C@H](O)[C@@H]8O[C@H]8OC(CN)[C@@H](O)[C@H](O)[C@H]8N)nn7)cc6)[nH]c5c4)[nH]c3c2)CC1 (stereo not given in full)	–	20.7 to 36.2	Active	13.2	ΔTm [5]: 16.2 °C
CN1CCN(c2ccc3[nH]c(-c4ccc5[nH]c(-c6ccc(O)cc6)nc5c4)nc3c2)CC1	0.4	8.2	–	–	Activity [14]: Active; Activity [15]: Active; Activity [8]: Active; ΔTm [16]: 10.5 °C; Activity [12]: 32.2%; Activity [13]: 1 nm
C#CCOCCCCCCCCCCOc1ccc(-c2nc3ccc(-c4nc5ccc(N6CCN(C)CC6)cc5[nH]4)cc3[nH]2)cc1	0.3	–	–	–	–
CN1CCN(c2ccc3nc(-c4ccc5nc(-c6ccc(OCCCCCCCCOCc7cn(C[C@H]8O[C@@H](O[C@@H]9[C@@H](O)[C@H](N)C[C@H](N)[C@H]9O[C@H]9O[C@H](CN)[C@@H](O)[C@H](O)[C@H]9N)[C@H](O)[C@@H]8O[C@H]8OC(CN)[C@@H](O)[C@H](O)[C@H]8N)nn7)cc6)[nH]c5c4)[nH]c3c2)CC1 (stereo not given in full)	21.9	20.7 to 36.2	Active	21.7	–
CN1CCN(c2ccc3nc(-c4ccc5nc(-c6ccc(OCCCCCCCCCCOCc7cn(C[C@H]8O[C@@H](O[C@@H]9[C@@H](O)[C@H](N)C[C@H](N)[C@H]9O[C@H]9O[C@H](CN)[C@@H](O)[C@H](O)[C@H]9N)[C@H](O)[C@@H]8O[C@H]8OC(CN)[C@@H](O)[C@H](O)[C@H]8N)nn7)cc6)[nH]c5c4)[nH]c3c2)CC1 (stereo not given in full)	20.3	20.7 to 36.2	Active	19	–

Continued, in another order:

ΔTm [1] [°C]	inhibition [2] [%]	Activity [3]	ΔTm [4] [°C]	SMILES	also measured
0.3	–	–	–	C#CCOCCCCOc1ccc(-c2nc3ccc(-c4nc5ccc(N6CCN(C)CC6)cc5[nH]4)cc3[nH]2)cc1	–
–	20.7 to 36.2	Active	18.2	CN1CCN(c2ccc3nc(-c4ccc5nc(-c6ccc(OCCCCCCCCCCCCOCc7cn(C[C@H]8O[C@@H](O[C@@H]9[C@@H](O)[C@H](N)C[C@H](N)[C@H]9O[C@H]9O[C@H](CN)[C@@H](O)[C@H](O)[C@H]9N)[C@H](O)[C@@H]8O[C@H]8OC(CN)[C@@H](O)[C@H](O)[C@H]8N)nn7)cc6)[nH]c5c4)[nH]c3c2)CC1 (stereo not given in full)	–
0	–	–	–	C#CCOc1ccc(-c2nc3ccc(-c4nc5ccc(N6CCN(C)CC6)cc5[nH]4)cc3[nH]2)cc1	–
–	20.7 to 36.2	Active	23.8	CN1CCN(c2ccc3nc(-c4ccc5nc(-c6ccc(OCc7cn(C[C@H]8O[C@@H](O[C@@H]9[C@@H](O)[C@H](N)C[C@H](N)[C@H]9O[C@H]9O[C@H](CN)[C@@H](O)[C@H](O)[C@H]9N)[C@H](O)[C@@H]8O[C@H]8OC(CN)[C@@H](O)[C@H](O)[C@H]8N)nn7)cc6)[nH]c5c4)[nH]c3c2)CC1 (stereo not given in full)	ΔTm [5]: 9.1 °C
10.8	20.4	–	–	NC[C@@H]1O[C@H](O[C@H]2[C@@H](O)[C@H](O[C@@H]3[C@@H](O)[C@H](N)C[C@H](N)[C@H]3O[C@H]3O[C@H](CN)[C@@H](O)[C@H](O)[C@H]3N)O[C@@H]2CO)[C@H](N)[C@@H](O)[C@@H]1O	Activity [8]: Active; Activity [17]: Active; ΔTm [18]: 10.5 °C
-0.2	–	–	–	C#CCOCCCCCCCCCCCCOc1ccc(-c2nc3ccc(-c4nc5ccc(N6CCN(C)CC6)cc5[nH]4)cc3[nH]2)cc1	–
-1.2	–	–	–	C#CCCCCOc1ccc(-c2nc3ccc(-c4nc5ccc(N6CCN(C)CC6)cc5[nH]4)cc3[nH]2)cc1	–
15	20.7 to 36.2	Active	24.6	CN1CCN(c2ccc3nc(-c4ccc5nc(-c6ccc(OCCCCOCc7cn(C[C@H]8O[C@@H](O[C@@H]9[C@@H](O)[C@H](N)C[C@H](N)[C@H]9O[C@H]9O[C@H](CN)[C@@H](O)[C@H](O)[C@H]9N)[C@H](O)[C@@H]8O[C@H]8OC(CN)[C@@H](O)[C@H](O)[C@H]8N)nn7)cc6)[nH]c5c4)[nH]c3c2)CC1 (stereo not given in full)	–
0.3	–	–	–	C#CCOCCCCCCOc1ccc(-c2nc3ccc(-c4nc5ccc(N6CCN(C)CC6)cc5[nH]4)cc3[nH]2)cc1	–
-0.4	–	–	–	C#CCCCCCCCCCOc1ccc(-c2nc3ccc(-c4nc5ccc(N6CCN(C)CC6)cc5[nH]4)cc3[nH]2)cc1	–

— ChEMBL document CHEMBL3868633, “Linker dependent intercalation of bisbenzimidazole-aminosugars in an RNA duplex; selectivity in RNA vs. DNA binding” (Bioorg Med Chem Lett, 2016)
